Each structure is given as a SMILES string. The source made the active and inactive calls. The rule behind the calls is not given here. Some results are limits rather than exact numbers.

Data set [1] addresses Metabotropic glutamate receptor 5 (Homo sapiens) (UniProt P41594). Description: Antagonist activity against human mGluR5a assessed as effect on cAMP production in RGT cells upto 100 uM. The class given is functional, cell-based. The procedure, abridged:
(§1)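 Compounds were tested at concentrations up to 100 µM for agonist or antagonist effects. Assays used RGT cells, which are AV12-664 cells coexpressing GLAST and recombinant human mGlu1a, mGlu5a, mGlu4a or mGlu7a.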

Data set [2] addresses Metabotropic glutamate receptor 4 (Homo sapiens) (UniProt Q14833). Description: Antagonist activity against human mGluR4a assessed as effect on cAMP production in RGT cells upto 100 uM. It is filed as functional, cell-based. The method in brief: as §1
The target of data set [3] is Metabotropic glutamate receptor 1 (Homo sapiens) (UniProt Q13255). The data set can be described thus: Antagonist activity against human mGluR1a assessed as effect on cAMP production in RGT cells upto 100 uM. The class given is functional, cell-based. The method in brief:
as §1

The target of data set [4] is Metabotropic glutamate receptor 7 (Homo sapiens) (UniProt Q14831). Description: Antagonist activity against human mGluR7a assessed as effect on cAMP production in RGT cells upto 100 uM. The class given is functional, cell-based. The procedure, abridged: as §1
Metabotropic glutamate receptor 7 (Homo sapiens), sequence (Q14831 whole entry): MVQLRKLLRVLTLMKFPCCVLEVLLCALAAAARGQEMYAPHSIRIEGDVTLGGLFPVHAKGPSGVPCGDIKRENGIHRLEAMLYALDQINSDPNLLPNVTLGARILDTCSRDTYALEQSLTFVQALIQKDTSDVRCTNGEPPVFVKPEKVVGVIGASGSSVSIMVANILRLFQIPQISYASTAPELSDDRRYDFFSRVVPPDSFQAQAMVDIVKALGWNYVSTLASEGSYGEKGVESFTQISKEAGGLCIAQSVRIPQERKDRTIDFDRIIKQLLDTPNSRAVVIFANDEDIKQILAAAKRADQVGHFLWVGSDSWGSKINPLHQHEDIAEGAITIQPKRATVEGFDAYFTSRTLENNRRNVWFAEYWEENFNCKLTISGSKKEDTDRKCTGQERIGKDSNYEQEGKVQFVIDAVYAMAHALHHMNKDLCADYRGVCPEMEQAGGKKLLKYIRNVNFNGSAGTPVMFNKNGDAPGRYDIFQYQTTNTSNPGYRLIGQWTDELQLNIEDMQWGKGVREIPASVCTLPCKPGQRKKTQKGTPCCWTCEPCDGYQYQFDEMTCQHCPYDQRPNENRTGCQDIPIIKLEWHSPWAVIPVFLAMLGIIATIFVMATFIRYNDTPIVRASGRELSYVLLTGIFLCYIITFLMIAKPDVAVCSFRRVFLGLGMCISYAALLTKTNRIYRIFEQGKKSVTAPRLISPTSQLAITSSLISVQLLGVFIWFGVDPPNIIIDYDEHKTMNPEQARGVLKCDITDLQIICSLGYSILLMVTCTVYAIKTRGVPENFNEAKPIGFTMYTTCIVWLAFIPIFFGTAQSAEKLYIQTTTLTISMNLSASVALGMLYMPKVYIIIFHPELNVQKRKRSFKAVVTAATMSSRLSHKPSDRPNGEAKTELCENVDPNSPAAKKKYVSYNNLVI
The target in data set [5] is Metabotropic glutamate receptor 1 (Homo sapiens) (UniProt Q13255). Description: Agonist activity at human mGluR1a assessed as effect on cAMP production in RGT cells upto 100 uM. It is filed as functional, cell-based. The procedure, abridged: as §1
Metabotropic glutamate receptor 1 (Homo sapiens), sequence (Q13255 19-1194 limits assumed): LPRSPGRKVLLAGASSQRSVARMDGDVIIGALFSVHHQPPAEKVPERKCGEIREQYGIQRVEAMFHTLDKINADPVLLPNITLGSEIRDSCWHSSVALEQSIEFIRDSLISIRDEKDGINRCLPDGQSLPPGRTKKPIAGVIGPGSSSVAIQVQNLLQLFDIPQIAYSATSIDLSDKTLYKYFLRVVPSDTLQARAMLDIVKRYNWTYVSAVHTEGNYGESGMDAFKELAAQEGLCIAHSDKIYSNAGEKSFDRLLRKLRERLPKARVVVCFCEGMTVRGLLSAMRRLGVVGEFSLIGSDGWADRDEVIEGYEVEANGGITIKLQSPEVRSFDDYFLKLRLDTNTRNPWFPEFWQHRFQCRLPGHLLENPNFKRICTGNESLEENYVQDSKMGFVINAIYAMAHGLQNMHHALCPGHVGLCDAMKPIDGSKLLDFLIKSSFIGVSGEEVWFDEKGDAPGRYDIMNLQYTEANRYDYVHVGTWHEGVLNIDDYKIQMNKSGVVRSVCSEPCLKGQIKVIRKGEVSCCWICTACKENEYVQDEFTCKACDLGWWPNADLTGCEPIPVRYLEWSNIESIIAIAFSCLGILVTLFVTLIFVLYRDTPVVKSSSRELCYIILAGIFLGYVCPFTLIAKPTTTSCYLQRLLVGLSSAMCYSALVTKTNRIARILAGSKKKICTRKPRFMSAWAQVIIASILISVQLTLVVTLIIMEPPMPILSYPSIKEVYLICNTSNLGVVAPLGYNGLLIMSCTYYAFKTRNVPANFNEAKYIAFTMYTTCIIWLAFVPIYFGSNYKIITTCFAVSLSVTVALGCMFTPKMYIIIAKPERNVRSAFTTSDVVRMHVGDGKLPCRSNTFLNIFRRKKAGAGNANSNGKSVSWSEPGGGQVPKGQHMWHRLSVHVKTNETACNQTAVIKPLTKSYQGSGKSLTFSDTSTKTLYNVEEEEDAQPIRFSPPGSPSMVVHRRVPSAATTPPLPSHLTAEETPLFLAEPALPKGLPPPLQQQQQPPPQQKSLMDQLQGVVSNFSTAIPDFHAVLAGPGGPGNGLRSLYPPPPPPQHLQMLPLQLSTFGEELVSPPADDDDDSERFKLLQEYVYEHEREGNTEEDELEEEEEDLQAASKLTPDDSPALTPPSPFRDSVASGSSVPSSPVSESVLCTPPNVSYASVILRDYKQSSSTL
Data set [6] deals with Rattus norvegicus. Description: Cmax in Fischer 344 rat at 10 mg/kg, po. It is filed as ADME, organism-based. Set-up: dose 10 mg/kg, route oral. Particulars: in vivo. The method in brief:
(§2)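 Male Fischer 344 rats fasted overnight, food returned 4 h post dose, water ad libitum. Doses were in water brought to pH 7 with NaOH, given i.v. (2.5 or 10 mg/kg) or p.o. (10 mg/kg). Nine rats per dose group, three per time point, with blood taken over 0.08–24 h. Plasma measured by LC/MS/MS.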

For data set [7], the target named is Metabotropic glutamate receptor 4 (Homo sapiens) (UniProt Q14833). Description: Agonist activity at human mGluR4a assessed as effect on cAMP production in RGT cells upto 100 uM. The class given is functional, cell-based. The method in brief:
as §1

Data set [8] addresses T1, Metabotropic glutamate receptor 3 (Homo sapiens, UniProt Q14832). Description: Agonist activity at human mGluR3 assessed as effect on cAMP production in RGT cells. The class given is functional, cell-based. The procedure, abridged:
(§3)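 cAMP second-messenger responses measured in RGT cells. These are non-neuronal AV12-664 cells coexpressing the glutamate transporter GLAST, to minimize glutamate activity, plus the recombinant human receptor (mGlu2, mGlu3 or mGlu8). Agonist EC50 determined.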

The subject of data set [9] is Rattus norvegicus. Description: Reduction of PCP-induced ambulations in Sprague-Dawley rat at 3 mg/kg, po. It is filed as functional. The arrangement: scale not given: the % may be the effect or the level left. The procedure, abridged: (§4)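 Male Sprague-Dawley rats (225-274 g) fasted 12-18 h and habituated 30 min to the test cage. Test drug or vehicle was given orally 2 h before PCP (5 mg/kg s.c.) or 0.9% NaCl. Horizontal photobeam breaks were counted over 60 min, n=8-13 per group.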

Data set [10] concerns the target Metabotropic glutamate receptor 7 (Homo sapiens) (UniProt Q14831). The data set can be described thus: Agonist activity at human mGluR7a assessed as effect on cAMP production in RGT cells upto 100 uM. It is filed as functional, cell-based. The method in brief:
as §1

A short description of data set [11]: AUC (0-24h) in Fischer 344 rat at 10 mg/kg, po. The following applies: Fischer 344, rat, plasma. The arrangement: time < 24 hr, dose 10 mg/kg, route oral. It is filed as ADME, organism-based, Plasma. The method in brief: as §2
A short description of data set [12]: AUC (0-24h) in Fischer 344 rat at 2.5 mg/kg, iv. The class given is ADME, organism-based. The arrangement: time < 24 hr, dose 2.5 mg/kg, route intravenous. The following applies: plasma. The method in brief: as §2
Data set [13] deals with Metabotropic glutamate receptor 5 (Homo sapiens) (UniProt P41594). Description: Agonist activity at human mGluR5a assessed as effect on cAMP production in RGT cells upto 100 uM. The class given is functional, cell-based. The procedure, abridged: as §1
Metabotropic glutamate receptor 5 (Homo sapiens), sequence (P41594 21-1212 limits assumed): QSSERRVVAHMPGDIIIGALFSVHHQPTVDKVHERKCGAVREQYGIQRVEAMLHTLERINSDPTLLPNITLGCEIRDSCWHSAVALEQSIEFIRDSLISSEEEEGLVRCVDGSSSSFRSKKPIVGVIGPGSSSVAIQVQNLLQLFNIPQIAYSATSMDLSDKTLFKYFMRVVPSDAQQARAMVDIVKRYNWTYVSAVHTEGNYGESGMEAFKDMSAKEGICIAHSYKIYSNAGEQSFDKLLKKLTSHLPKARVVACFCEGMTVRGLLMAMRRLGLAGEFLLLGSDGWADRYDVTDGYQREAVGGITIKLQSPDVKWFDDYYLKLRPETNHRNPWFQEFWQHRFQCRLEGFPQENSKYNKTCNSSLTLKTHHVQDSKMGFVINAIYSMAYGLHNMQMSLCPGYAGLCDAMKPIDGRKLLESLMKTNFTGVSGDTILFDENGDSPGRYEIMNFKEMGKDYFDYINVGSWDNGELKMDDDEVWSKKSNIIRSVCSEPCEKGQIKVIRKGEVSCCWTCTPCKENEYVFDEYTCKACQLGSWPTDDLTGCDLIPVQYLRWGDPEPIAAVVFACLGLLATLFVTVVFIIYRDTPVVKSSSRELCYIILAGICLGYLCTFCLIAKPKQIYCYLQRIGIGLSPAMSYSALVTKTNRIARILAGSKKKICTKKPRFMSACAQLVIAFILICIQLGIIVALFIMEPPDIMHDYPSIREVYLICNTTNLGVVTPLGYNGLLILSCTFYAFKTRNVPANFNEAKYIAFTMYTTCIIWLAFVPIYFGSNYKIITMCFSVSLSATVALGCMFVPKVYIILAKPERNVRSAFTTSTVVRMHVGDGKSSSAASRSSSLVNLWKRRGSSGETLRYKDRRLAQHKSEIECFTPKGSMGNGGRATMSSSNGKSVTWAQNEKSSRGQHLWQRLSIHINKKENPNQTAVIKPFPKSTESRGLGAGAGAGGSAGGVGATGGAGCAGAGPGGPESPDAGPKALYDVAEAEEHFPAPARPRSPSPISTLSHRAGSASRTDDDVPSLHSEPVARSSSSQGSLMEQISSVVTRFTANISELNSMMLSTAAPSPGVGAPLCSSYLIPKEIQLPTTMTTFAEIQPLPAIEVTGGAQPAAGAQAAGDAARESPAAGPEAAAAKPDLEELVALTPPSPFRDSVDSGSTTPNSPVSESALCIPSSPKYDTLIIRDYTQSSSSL
For data set [14], the target named is T1, Metabotropic glutamate receptor 3. Description: Displacement of [3H]LY341495 from human recombinant mGluR3 in RGT cells. The class given is cell-based. The procedure, abridged: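 Radioligand binding on membranes carrying recombinant human mGlu2 or mGlu3, displacing the antagonist [3H]LY341495. Ki was calculated from IC50 by the Cheng-Prusoff equation. Values are the mean of at least three separate experiments.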

Data set [15] has as its target Metabotropic glutamate receptor 2 (Homo sapiens, UniProt Q14416). The data set can be described thus: Agonist activity at human mGluR2 assessed as effect on cAMP production in RGT cells. It is filed as functional, cell-based. The procedure, abridged: as §3
In data set [16] the test system is Rattus norvegicus. Description: Inhibition of PCP-induced ambulations in Sprague-Dawley rat after oral administration. The class given is functional. The method in brief:
as §4

Data set [17] has as its system Rattus norvegicus. The data set can be described thus: Reduction of PCP-induced ambulations in Sprague-Dawley rat at 10 mg/kg, po. It is filed as functional. The arrangement: scale not given: the % may be the effect or the level left. The method in brief: as §4
Data set [18] in a line: Tmax in Fischer 344 rat at 2.5 mg/kg, iv. It is filed as ADME, organism-based. Set-up: dose 2.5 mg/kg, route intravenous. Particulars: in vivo. The method in brief: as §2
A short description of data set [19]: Tmax in Fischer 344 rat at 10 mg/kg, po. The class given is ADME, organism-based. The arrangement: dose 10 mg/kg, route oral. Particulars: Fischer 344, rat, in vivo. The procedure, abridged: as §2
Data set [20] relates to Rattus norvegicus. Description: AUC (0-24h) in Fischer 344 rat at 10 mg/kg, po. The following applies: in vivo.
Data set [21] relates to Rattus norvegicus. The data set can be described thus: Cmax in Fischer 344 rat at 2.5 mg/kg, iv. The class given is ADME, organism-based. Set-up: dose 2.5 mg/kg, route intravenous. The following applies: in vivo. The procedure, abridged:
as §2

Data set [22] can be described thus: Plasma concentration in Fischer 344 rat after 1 hr. The class given is ADME, organism-based. The procedure, abridged:
(§5)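 Plasma levels in fasted male Fischer 344 rats after a 10 mg/kg oral dose in pH 7 water (NaOH), quantified by positive-ion electrospray LC/MS/MS. Main protocol sampled at 0.08/0.25–24 h, n=3 rats per time point. A variant oral-only arm used n=6 rats with samples at 0.5, 1, 2, 3, 4 and 6 h.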

A short description of data set [23]: Plasma concentration in Fischer 344 rat after 3 hrs. The class given is ADME, organism-based. The method in brief:
as §5

Data set [24] has as its target Metabotropic glutamate receptor 8 (Homo sapiens, UniProt O00222). Description: Agonist activity at human mGluR8 assessed as effect on cAMP production in RGT cells. It is filed as functional, cell-based. The method in brief: as §3
Data set [25] is described as follows: Oral bioavailability in Fischer 344 rat at 10 mg/kg, po. It is filed as ADME, organism-based. Particulars: in vivo. The method in brief: as §2
The nature of data set [26]: Plasma concentration in Fischer 344 rat after 8 hrs. The class given is ADME, organism-based. The method in brief:
as §5

Metabotropic glutamate receptor 4 (Homo sapiens), sequence (Q14833 whole entry): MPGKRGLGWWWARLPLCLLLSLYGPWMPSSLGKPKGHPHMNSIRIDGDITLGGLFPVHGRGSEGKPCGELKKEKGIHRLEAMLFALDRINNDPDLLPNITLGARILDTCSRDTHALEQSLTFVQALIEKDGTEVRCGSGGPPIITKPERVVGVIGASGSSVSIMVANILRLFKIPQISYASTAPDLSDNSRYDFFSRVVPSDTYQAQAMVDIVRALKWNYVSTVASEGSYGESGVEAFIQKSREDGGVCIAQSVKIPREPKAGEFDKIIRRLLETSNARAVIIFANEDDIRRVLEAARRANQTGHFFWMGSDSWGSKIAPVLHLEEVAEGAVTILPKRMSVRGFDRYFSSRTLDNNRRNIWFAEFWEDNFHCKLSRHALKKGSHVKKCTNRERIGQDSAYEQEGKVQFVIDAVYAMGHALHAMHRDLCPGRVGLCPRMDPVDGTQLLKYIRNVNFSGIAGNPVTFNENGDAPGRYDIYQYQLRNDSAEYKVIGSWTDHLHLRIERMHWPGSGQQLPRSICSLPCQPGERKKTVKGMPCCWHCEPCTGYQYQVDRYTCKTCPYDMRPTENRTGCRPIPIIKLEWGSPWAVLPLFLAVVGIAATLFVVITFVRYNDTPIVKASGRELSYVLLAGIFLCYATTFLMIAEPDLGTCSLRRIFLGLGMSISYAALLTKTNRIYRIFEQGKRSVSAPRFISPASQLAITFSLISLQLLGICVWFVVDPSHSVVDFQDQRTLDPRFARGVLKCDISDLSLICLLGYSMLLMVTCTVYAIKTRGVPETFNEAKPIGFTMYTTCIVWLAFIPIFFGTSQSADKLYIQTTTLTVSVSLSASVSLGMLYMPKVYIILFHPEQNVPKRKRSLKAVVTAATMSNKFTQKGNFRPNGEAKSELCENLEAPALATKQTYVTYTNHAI
T1 sequence (Q14832 whole entry): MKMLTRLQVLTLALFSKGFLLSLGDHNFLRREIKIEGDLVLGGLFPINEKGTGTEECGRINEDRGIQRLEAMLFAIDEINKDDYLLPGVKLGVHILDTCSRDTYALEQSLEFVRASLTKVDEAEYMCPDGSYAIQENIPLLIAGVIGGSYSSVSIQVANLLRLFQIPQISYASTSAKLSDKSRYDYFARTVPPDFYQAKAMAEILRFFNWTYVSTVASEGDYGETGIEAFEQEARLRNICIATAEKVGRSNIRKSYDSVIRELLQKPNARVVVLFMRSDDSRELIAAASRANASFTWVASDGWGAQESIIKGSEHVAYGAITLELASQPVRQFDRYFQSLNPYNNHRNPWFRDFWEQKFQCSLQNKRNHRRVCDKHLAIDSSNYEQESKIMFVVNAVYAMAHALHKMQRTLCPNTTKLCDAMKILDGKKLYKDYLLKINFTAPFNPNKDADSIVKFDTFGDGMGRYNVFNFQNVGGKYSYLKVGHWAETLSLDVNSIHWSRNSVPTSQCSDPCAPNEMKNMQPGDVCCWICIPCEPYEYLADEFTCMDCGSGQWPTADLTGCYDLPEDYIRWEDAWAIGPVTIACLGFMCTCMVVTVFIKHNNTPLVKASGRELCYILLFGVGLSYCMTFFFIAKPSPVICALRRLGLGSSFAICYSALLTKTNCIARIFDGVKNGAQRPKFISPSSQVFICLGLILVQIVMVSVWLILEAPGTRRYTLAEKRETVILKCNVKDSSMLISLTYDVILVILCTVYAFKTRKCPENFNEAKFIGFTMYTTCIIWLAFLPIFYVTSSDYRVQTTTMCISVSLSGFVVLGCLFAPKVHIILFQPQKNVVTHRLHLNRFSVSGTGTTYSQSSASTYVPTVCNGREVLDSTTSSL

With `N[C@@]1(C(=O)O)C[S+]([O-])[C@H]2[C@H](C(=O)O)[C@H]21` (stereo in doubt; (-)-11), the outcome in [1], in [2], in [3] and in [4] was inactive.
Take `N[C@@]1(C(=O)O)CS(=O)(=O)[C@H]2[C@H](C(=O)O)[C@H]21` [LY404039]: the outcome in data set [5], in data set [7], in [10], in data set [1], in [2] and in data set [13] was inactive. Besides, the outcome in data set [3] and in [4] was inactive. In addition, the values for the Cmax with Rattus norvegicus [6] and in the data set on Rattus norvegicus [21] were 4 µg/mL and 7.5 µg/mL, respectively. For the same molecule, the figures for the EC50 in data set [8], in data set [15] and in data set [24] were 48 nM, 23.4 nM and 47.8 µM, respectively. Besides, the Activity in the data set with Rattus norvegicus [9] and in the data set with Rattus norvegicus [17] was 91% each time. The AUC(0-t) at 24 h in [11] was 7200 ng·h/mL; in data set [12], 2900 ng·h/mL. For the same molecule, the Ki in data set [14] came out at 92 nM. In addition, in the data set on Rattus norvegicus [16], the ED50 was 2.5 mg/kg. The Tmax in data set [18] came to 0 h; in data set [19] it was 1 h. For the same molecule, in the data set on Rattus norvegicus [20], the AUC stood at 7.2 µg/mL. This molecule displayed a concentration at 1 h in data set [22] of 4000 ng/mL. Further, the concentration at 3 h in data set [23] was > 500 ng/mL. Further, the bioavailability in [25] was determined as 63%. Moreover, in data set [26], the concentration at 8 h was < 10 ng/mL.
Consider `N[C@@]1(C(=O)O)CC[C@H]2[C@H](C(=O)O)[C@H]21`, for which the outcome in data set [5], in data set [7], in data set [10], in [1], in [2] and in data set [13] was inactive. In addition, the result in data set [3] and in data set [4] was inactive.
Consider `N[C@@]1(C(=O)O)C[S+]([O-])[C@H]2[C@H](C(=O)O)[C@H]21` (stereo in doubt; (-)-10), for which the result in data set [5], in data set [7], in [10], in [1], in data set [2] and in [13] was inactive. For the same molecule, the result in data set [3] and in data set [4] was inactive.
Regarding `N[C@@]1(C(=O)O)CO[C@H]2[C@H](C(=O)O)[C@H]21`, the result in [5], in data set [7], in data set [10], in data set [1], in data set [2] and in data set [13] was inactive. Besides, the result in data set [3] and in data set [4] was inactive.

Source of the values: ChEMBL document CHEMBL1139833, “Synthesis and metabotropic glutamate receptor activity of S-oxidized variants of (-)-4-amino-2-thiabicyclo-[3.1.0]hexane-4,6-dicarboxylate: identification of potent, selective, and orally bioavailable agonists for mGlu2/3 receptors” (J Med Chem, 2007).
